# Results published in ChEMBL document CHEMBL3098049, “Concise synthesis and biological evaluation of 2-Aroyl-5-amino benzo[b]thiophene derivatives as a novel class of potent antimitotic agents” (J Med Chem, 2013).
# Activity calls are given as the source filed them. The calls are words filed in the database; no cut-off is given here.
# Key:
# [1] = target: T1, M-phase inducer phosphatase 3 (Homo sapiens) (UniProt P30307); assay: Increase of cdc25c phosphorylation at Ser216 in human HeLa cells at 10 to 100 nM after 24 hrs by Western blot analysis; assay type: cell-based
# T1 sequence (whole entry): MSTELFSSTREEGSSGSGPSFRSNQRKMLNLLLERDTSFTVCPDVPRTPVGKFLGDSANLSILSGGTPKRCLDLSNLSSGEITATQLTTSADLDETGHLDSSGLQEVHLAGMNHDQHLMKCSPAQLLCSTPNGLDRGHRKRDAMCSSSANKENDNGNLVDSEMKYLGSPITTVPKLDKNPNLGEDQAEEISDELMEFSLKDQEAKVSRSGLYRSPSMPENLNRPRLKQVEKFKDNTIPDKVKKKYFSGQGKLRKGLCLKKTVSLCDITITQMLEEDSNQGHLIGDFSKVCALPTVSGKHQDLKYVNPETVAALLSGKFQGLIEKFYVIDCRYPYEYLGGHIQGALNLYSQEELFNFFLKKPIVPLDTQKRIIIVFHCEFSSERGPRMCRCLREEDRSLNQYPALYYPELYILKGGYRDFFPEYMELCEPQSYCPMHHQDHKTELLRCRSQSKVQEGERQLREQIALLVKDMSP
# Outline: (§1)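 HeLa cultures treated 24 or 48 h, washed in cold PBS, lysed 30 min at 0 °C, clarified at 15000g. 20 μg protein run on 7.5−15% gradient SDS-PAGE and blotted to PVDF. Primary antibodies 2 h at room temperature, peroxidase secondary 60 min, ECL detection. Membranes stripped and reprobed for β-actin as loading control.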
# Tubulin (Homo sapiens) [2] = target: T2, Tubulin (Homo sapiens) (UniProt P68371+Q9H4B7+P0DPH7+P68366+Q13509+Q71U36+P04350+Q3ZCM7+P07437+P68363+Q9BQE3+Q6PEY2+Q13885+Q9BVA1+Q9BUF5); assay: Displacement of [3H]-colchicine from tubulin (unknown origin) at 1 uM after 10 mins relative to control; assay type: protein-complex assay
# Jurkat [3] = assay: Cell cycle arrest in human Jurkat cells assessed as accumulation at G2/M phase at 10 nM after 24 hrs by propidium iodide staining-based flow cytometric analysis; assay type: functional
# Outline: (§2)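 Jurkat cells treated for 24 h, fixed, PI-labelled and analysed by flow cytometry for cell-cycle phase distribution. Mean of three independent experiments.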
# HeLa [4] = assay: Induction of mitochondrial membrane depolarization in human HeLa cells at 15 to 250 nM by JC-1 staining-based fluorescence assay; assay type: functional, cell-based; conditions: TDE = time-dependent effect
# Outline: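 HeLa cells treated 24 or 48 h, then stained with JC-1. Cells with depolarised mitochondria quantified by flow cytometry. Mean of three independent experiments.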
# Mus musculus = assay: Toxicity in Balb/c-nu mouse xenografted with human MNNG-HOS cells assessed as change in body weight at 50 mg/kg, ip administered once every 3 days for 9 days measured after day 18; assay type: organism-based; design: dose 50 mg/kg, route intraperitoneal; conditions: in vivo
# Outline: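 MNNG/HOS osteosarcoma cells grown to exponential phase, suspended in FBS-free MEM (10⁷ cells/mL), 0.1 mL injected into back hypodermis of nude mice. At ~100 mm³, 12 mice randomised to three groups (vehicle, CA-4P in isotonic saline, test in 5% DMSO/olive oil). 50 mg/kg ip at 0.01 mL/g on days 0, 3, 6, 9. Tumour volume and body weight tracked; tumours excised and weighed day 18; […].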
# PBL = assay: Cytotoxicity against PHA-stimulated human PBL assessed as growth inhibition after 72 hrs by MTT assay; assay type: cell-based
# Outline: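 Human PBL from healthy donors were isolated on a density gradient, washed, and held overnight in RPMI-1640 with 10% FBS. For proliferating cultures, nonadherent cells were resuspended at 5 × 10⁵ cells/mL with 2.5 μg/mL PHA; resting PBL received no PHA. Cells were exposed to varying compound concentrations, and viability was read by MTT after 72 h. IC50 is the concentration reducing growth by 50%, as the mean of three independent experiments.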
# MNNG-HOS = assay: Antitumor activity against human MNNG-HOS cells xenografted in Balb/c-nu mouse assessed as tumor growth inhibition at 50 mg/kg, ip measured after 3 days; assay type: functional, organism-based; design: dose 50 mg/kg; conditions: HOS-TE85
# HeLa [5] = assay: Cell cycle arrest in human HeLa cells assessed as accumulation at G2/M phase at 10 nM after 24 hrs by propidium iodide staining-based flow cytometric analysis; assay type: functional
# Outline: (§3)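 HeLa cells (5 × 10⁵) treated for 24 h. Harvested, fixed in 70% ethanol chilled to 0 °C, then suspended in RNase with 0.1% Triton X-100. DNA stained with PI, analysed by flow cytometry as DNA-content histograms. Mean of three independent experiments.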
# Jurkat [6] = assay: Cell cycle arrest in human Jurkat cells assessed as reduction in S phase up to 60 nM after 24 hrs by propidium iodide staining-based flow cytometric analysis relative to control; assay type: functional; outline: as §2
# HeLa [7] = assay: Downregulation of Bcl-2 protein expression in human HeLa cells at 10 to 100 nM after 24 to 48 hrs by Western blot analysis; assay type: functional, cell-based; outline: as §1
# [8] = Selectivity ratio of IC50 for HUVEC to IC50 for human HeLa cells; assay type: ADME, cell-based; conditions: HUVEC and HeLa cells, read-out: Ratio IC50
# HUVEC = assay: Cytotoxicity against HUVEC assessed as growth inhibition after 72 hrs by MTT assay; assay type: cell-based; conditions: Homo sapiens
# Outline: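 HUVECs were detached with EDTA/trypsin at confluence, and only passages 1–6 were used. Cells were exposed to varying compound concentrations, and viability was read by MTT after 72 h. IC50 is the concentration reducing cell growth by 50%, as the mean of three independent experiments.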
# Jurkat [9] = assay: Cell cycle arrest in human Jurkat cells assessed as accumulation at G2/M phase after 24 hrs by propidium iodide staining-based flow cytometric analysis; assay type: functional; outline: as §2
# [10] = Inhibition of bovine brain tubulin polymerization preincubated for 15 mins followed by GTP addition measured for 20 mins by turbidometric analysis; design: species or system Bos taurus
# HeLa [11] = assay: Induction of apoptosis in human HeLa cells assessed as caspase-9 cleavage at 10 to 100 nM after 24 to 48 hrs by Western blot analysis; assay type: functional, cell-based; outline: as §1
# [12] = target: T1, M-phase inducer phosphatase 3 (Homo sapiens); assay: Increase of cdc25c phosphorylation at Ser216 in human HeLa cells at 10 to 100 nM after 48 hrs by Western blot analysis; assay type: cell-based; outline: as §1
# HeLa [13] = assay: Cell cycle arrest in human HeLa cells assessed as accumulation at G2/M phase at 15 to 30 nM after 24 hrs by propidium iodide staining-based flow cytometric analysis relative to control; assay type: functional; outline: as §3
# Tubulin (Homo sapiens) [14] = target: T2, Tubulin (Homo sapiens); assay: Displacement of [3H]-colchicine from tubulin (unknown origin) at 5 uM after 10 mins relative to control; assay type: protein-complex assay
# HeLa [15] = assay: Induction of apoptosis in human HeLa cells at 15 nM after 24 to 48 hrs by annexin-V-FITC/propidium iodide staining-based flow cytometric analysis; assay type: functional, cell-based
# Outline: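 HeLa cells treated 24 or 48 h, stained with annexin-V-FITC and PI, analysed by flow cytometry. Excitation 488 nm; emission 525 nm for FITC, 585 nm for PI. Gating separates live, early apoptotic, late apoptotic and necrotic cells. Mean of three independent experiments.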
structure (smiles),measurement,setting,value
COc1cc(C(=O)c2cc3cc(N)cc(OC)c3s2)cc(OC)c1OC,Activity,[1],Active
same,inhibition,Tubulin (Homo sapiens) [2],89%
same,Activity,Jurkat [3],Active
same,Activity,HeLa [4],tde
same,Activity,Mus musculus,Non-toxic
same,IC50,PBL,20.6 µM
same,TGI,MNNG-HOS,Active
same,Activity,HeLa [5],Active
same,Activity,Jurkat [6],Active
same,Activity,HeLa [7],Active
same,selectivity ratio,[8],460
same,IC50,HUVEC,5.5 µM
same,Activity,Jurkat [9],Dose-dependent effect
same,IC50,[10],520 nM
same,Activity,HeLa [11],Active
same,Activity,[12],inactive
same,Activity,HeLa [13],>80%
same,inhibition,Tubulin (Homo sapiens) [14],97%
same,Activity,HeLa [15],Active
